Drawing on ChEMBL document CHEMBL1146074, “Design and synthesis of 1-indol-1-yl-propan-2-ones as inhibitors of human cytosolic phospholipase A2alpha” (J Med Chem, 2006), this text covers IC50 and inhibition for 23 molecules.

Assay [1] has as its target T1, Cytosolic phospholipase A2 (Homo sapiens, UniProt P47712).
T1 sequence (P47712 whole entry): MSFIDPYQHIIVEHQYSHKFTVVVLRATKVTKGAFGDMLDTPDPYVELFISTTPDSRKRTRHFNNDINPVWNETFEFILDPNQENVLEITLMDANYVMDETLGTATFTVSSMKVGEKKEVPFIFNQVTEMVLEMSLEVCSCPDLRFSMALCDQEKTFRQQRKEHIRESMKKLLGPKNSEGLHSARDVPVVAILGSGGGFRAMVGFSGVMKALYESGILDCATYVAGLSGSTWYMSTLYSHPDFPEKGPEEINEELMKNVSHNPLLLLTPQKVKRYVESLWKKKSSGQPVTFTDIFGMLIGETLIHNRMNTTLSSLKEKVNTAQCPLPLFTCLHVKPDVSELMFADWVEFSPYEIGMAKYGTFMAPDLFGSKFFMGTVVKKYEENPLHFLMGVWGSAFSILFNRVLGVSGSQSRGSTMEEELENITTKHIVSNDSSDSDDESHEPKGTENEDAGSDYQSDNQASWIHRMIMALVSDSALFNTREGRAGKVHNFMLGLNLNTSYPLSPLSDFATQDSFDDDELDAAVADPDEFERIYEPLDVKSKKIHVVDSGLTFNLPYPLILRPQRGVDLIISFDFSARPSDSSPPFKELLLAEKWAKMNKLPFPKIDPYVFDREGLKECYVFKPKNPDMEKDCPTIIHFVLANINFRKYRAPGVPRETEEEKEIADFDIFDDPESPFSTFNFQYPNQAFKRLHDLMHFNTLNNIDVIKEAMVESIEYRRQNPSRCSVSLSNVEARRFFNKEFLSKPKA
Nature of the assay: Inhibition of human isolated cPLA2-alpha by vesicle assay. The essentials: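 Test compounds were at most 10 µM. Arachidonic acid formed was cleaned up by solid-phase extraction and quantified by reversed-phase HPLC with UV at 200 nm. IC50 values are means of at least two independent determinations.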

The target in assay [2] is T1, Cytosolic phospholipase A2. In words: Inhibition of cPLA2alpha activity assessed by A23187-induced arachidonic acid release in human platelet. It counts as functional. In a few lines: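 Intact human platelets stimulated with calcium ionophore A23187 (1 µM final) for 1 min, with ETYA added to block cyclooxygenase-1 and 12-lipoxygenase. Released arachidonic acid was measured by RP18 HPLC (acetonitrile/10 mM ammonium phosphate pH 7.4, 50:50) with UV at 200 nm, using an internal standard. IC50 values are means of at least two independent determinations.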

Assay [3] addresses T1, Cytosolic phospholipase A2. Nature of the assay: Inhibition of cPLA2-alpha activity assessed by TPA-induced arachidonic acid release in human platelet. It counts as functional. In a few lines: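 Intact human platelets stimulated with TPA (2 µM final) for 60 min, with the cyclooxygenase/12-lipoxygenase inhibitor ETYA added. Released arachidonic acid was quantified by RP18 HPLC with UV at 200 nm, using an internal standard. Parallel incubations without TPA were used to calculate specific hydrolysis. IC50 values are means of at least two independent determinations.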

The target in assay [4] is T2, Cytosolic phospholipase A2 (Homo sapiens) (UniProt P47712).
T2 sequence (whole entry): T1 sequence (P47712 whole entry)
Nature of the assay: Inhibition of human isolated cPLA2-alpha by vesicle assay at 10 uM.

Assay [5] deals with T2, Cytosolic phospholipase A2 (Homo sapiens). In words: Inhibition of cPLA2-alpha activity assessed by A23187-induced arachidonic acid release in human platelet at 10 uM. The class given is functional. The essentials:
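Intact human platelets, with the dual cyclooxygenase/12-lipoxygenase inhibitor ETYA added, stimulated with calcium ionophore A23187 (1 µM final) for 1 min. Arachidonic acid released was measured by reversed-phase HPLC with UV at 200 nm, using 3-(4-decyloxyphenyl)propanoic acid as internal standard. Percent inhibition was read at 10 µM test compound. Cell lysis was checked by turbidimetry.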

Calls of active or inactive are those of the source. The rule behind the calls is not given here.

In the case of `CCCCCCCCCCOc1ccc(OCC(=O)Cn2cc(C(=O)OC)c3cc(C(=O)O)ccc32)cc1`, the IC50 in assay [1] was determined as 4.3 nM; in assay [2], 570 nM; in assay [3], 0.9 nM.

As for `CCCCCCCCc1ccc(OCC(=O)Cn2ccc3cc(Cl)ccc32)cc1`, the inhibition result in assay [4] and in assay [5] was “inactive” each time.

Turning to `CCCCCCCCc1ccc(OCC(=O)Cn2ccc3ccccc32)cc1`, the inhibition entry in assay [4] is “inactive”. In assay [5], this molecule came in with an inhibition of 43%.

`CCCCCCCCc1ccc(OCC(=O)Cn2ccc3cc(C=O)ccc32)cc1`: the values for the IC50 in assay [1] and in assay [2] were 4300 nM and 4900 nM, respectively.

For the molecule `CCCCCCCCc1ccc(OCC(=O)Cn2cc(C(=O)OC)c3cc(C(=O)O)ccc32)cc1`, the results for the IC50 in assay [1], in assay [2] and in assay [3] were 4.9 nM, 1400 nM and 1.1 nM, respectively.

For `CCCCCCCCc1ccc(OCC(=O)Cn2ccc3cc(OC)ccc32)cc1`, the inhibition result in assay [4] was “inactive”. Further, the inhibition in assay [5] was found to be 37%.

`CCCCCCCCc1ccc(OCC(=O)Cn2ccc3cc(C)ccc32)cc1`: the inhibition result in assay [4] and in assay [5] was “inactive” each time.

For the molecule `CCCCCCCCc1ccc(OCC(=O)Cn2ccc3c(C(=O)O)cccc32)cc1`, the inhibition in assay [4] and in assay [5] was 40% in each case.

Take `CCCCCCCCc1ccc(OCC(=O)Cn2cc(C=O)c3cc(C(=O)O)ccc32)cc1`: the IC50 amounted to 16 nM in assay [1], 380 nM in assay [2] and 9.7 nM in assay [3].

In the case of `CCCCCCCCCCOc1ccc(OCC(=O)Cn2ccc3cc(C(=O)O)ccc32)cc1`, the results for the IC50 in assay [1], in assay [2] and in assay [3] were 20 nM, 210 nM and 7.8 nM, respectively.

Turning to `CCCCCCCCc1ccc(OCC(=O)Cn2ccc3cc(C#N)ccc32)cc1`, the figures for the inhibition in assay [4] and in assay [5] were 25% and 46%, respectively.

Regarding `CCCCCCCCCCOc1ccc(OCC(=O)COc2ccc(C(=O)O)cc2)cc1`, in assay [2], half-maximal inhibition (IC50) was put at 250 nM.

On to `CCCCCCCCc1ccc(OCC(=O)Cn2cc(C(C)=O)c3cc(C(=O)O)ccc32)cc1`, for which the IC50 in assay [1] turned out to be 16 nM; in assay [2] it was 1000 nM; in assay [3] it was 6.4 nM.

As to `CCCCCCCCc1ccc(OCC(=O)Cn2ccc3cc(C(=O)OC)ccc32)cc1`, the values for the inhibition in assay [4] and in assay [5] were 36% and 40%, respectively.

As for `CCCCCCCCc1ccc(OCC(=O)Cn2cc(C(C)(C)C)c3cc(C(=O)O)ccc32)cc1`, the figures for the IC50 in assay [1], in assay [2] and in assay [3] were 340 nM, 3300 nM and 230 nM, respectively.

`CCCCCCCCc1ccc(OCC(=O)Cn2cc(C#N)c3cc(C(=O)O)ccc32)cc1`: the IC50 in assay [1] was found to be 15 nM; in assay [2], 370 nM; in assay [3], 11 nM.

For the molecule `CCCCCCCCc1ccc(OCC(=O)Cn2cc(C(=O)O)c3ccccc32)cc1`, the inhibition in assay [4] and in assay [5] was 40% each time.

For `CCCCCCCCc1ccc(OCC(=O)Cn2cc(Cl)c3cc(C(=O)O)ccc32)cc1`, the IC50 in assay [1] came to 110 nM; in assay [2], 1500 nM; in assay [3] it was 120 nM.

Consider `CCCCCCCCc1ccc(OCC(=O)Cn2ccc3ccc(C(=O)O)cc32)cc1`, for which the IC50 in assay [1] was 1100 nM; in assay [2], 4700 nM.

As to `CCCCCCCCc1ccc(OCC(=O)Cn2c(C(=O)O)cc3ccccc32)cc1`, the inhibition entry in assay [4] is “inactive”. For the same molecule, the midpoint of inhibition in assay [2], the IC50, lay at 8000 nM.

Consider `CCCCCCCCc1ccc(OCC(=O)Cn2ccc3cc(C(N)=O)ccc32)cc1`, for which the values for the IC50 in assay [1] and in assay [2] were 120 nM and 770 nM, respectively.

Turning to `CCCCCCCCc1ccc(OCC(=O)Cn2cc(C(=O)O)c3cc(C(=O)O)ccc32)cc1`, the concentration for half-maximal inhibition (IC50) in assay [1] stood at 890 nM; in assay [2], 6500 nM; in assay [3], 560 nM.

In the case of `CCCCCCCCc1ccc(OCC(=O)Cn2ccc3cc(C(=O)O)ccc32)cc1`, the IC50 in assay [2] was 410 nM; in assay [3], 18 nM.

The term IC50 denotes the concentration that gives 50% inhibition. A lower IC50 goes with higher potency. For orientation: inhibition means the relative decrease from the control value, in per cent.
